Laboratory results: ChEMBL document CHEMBL4052798, “Design, synthesis and biological evaluation of indole derivatives as Vif inhibitors” (Bioorg Med Chem Lett, 2017)
Activity calls are given as the source filed them. No cut-off for these calls is given here.

How the values were obtained:
[1] = test system: Human immunodeficiency virus 1; test: Inhibition of doxycycline-induced HIV1 Vif expressed in TREX-hVif-15 cells co-expressing EYFP-N1-tagged human A3G assessed as reduction in Vif-mediated A3G degradation by measuring fold change in mean fluorescence intensity at 50 uM by flow cytometric method; type: cell-based
Outline: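 TREX-hvif-15 cells with Tet-On-regulated Vif were transfected with EYFP-N1-hA3G, and Vif was induced with 1 μg/mL Dox. Compounds were tested at 50 µM. A3G-EYFP mean fluorescence intensity was expressed as fold change and scored as: no or <1-fold; 1–2; 2–3; >3. Reference groups were A3G⁺/Vif⁻ and A3G⁺/Vif⁺.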

[2] = test system: Human immunodeficiency virus 1; test: Inhibition of doxycycline-induced HIV1 Vif expressed in TREX-hVif-15 cells co-expressing EYFP-N1-tagged human A3G assessed as restoration of Vif-induced A3G degradation level at 20 uM after 48 hrs by Western blot analysis; type: cell-based
Outline: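 TREX-hvif-15 cells were transfected with EYFP-N1-hA3G, and Vif was induced with 0.1 μg/mL Dox. Cells were treated with or without compound at 20 μM. A3G and Vif protein levels were detected by western blot, and A3G restoration was graded qualitatively, lowest to high.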

CS(=O)(=O)c1ccc(-c2ccc3[nH]ccc3c2)cc1
fold change (FC) [1]: 2 to 3 | inhibition [2]: Active

O=C(O)c1ccc(-c2ccc3[nH]ccc3c2)nc1
fold change (FC) [1]: > 3 | inhibition [2]: Active

O=Cc1ccc(-c2ccc3[nH]ccc3c2)cc1
fold change (FC) [1]: < 1 | inhibition [2]: inactive

O=Cc1cccc(-c2ccc3[nH]ccc3c2)n1
fold change (FC) [1]: 1 to 2 | inhibition [2]: Active

Nc1ncccc1-c1ccc2[nH]ccc2c1
fold change (FC) [1]: 1 to 2 | inhibition [2]: Active

O=C(O)Cc1ccc(-c2ccc3[nH]ccc3c2)cc1
fold change (FC) [1]: < 1 | inhibition [2]: inactive

COc1ccc(-c2ccc3[nH]ccc3c2)cn1
fold change (FC) [1]: 1 to 2 | inhibition [2]: Active

O=Cc1ccccc1-c1ccc2[nH]ccc2c1
fold change (FC) [1]: 1 to 2 | inhibition [2]: inactive

O=Cc1cccc(-c2ccc3[nH]ccc3c2)c1
fold change (FC) [1]: 1 to 2 | inhibition [2]: Active

O=C(O)c1ccc(-c2ccc3[nH]ccc3c2)cc1
fold change (FC) [1]: 2 to 3 | inhibition [2]: Active

Nc1cccnc1-c1ccc2[nH]ccc2c1
fold change (FC) [1]: 2 to 3 | inhibition [2]: Active

NC(=O)c1ccc(-c2ccc3[nH]ccc3c2)nc1
fold change (FC) [1]: 2 to 3 | inhibition [2]: Active

NC(=O)c1cncc(-c2ccc3[nH]ccc3c2)c1
fold change (FC) [1]: 1 to 2 | inhibition [2]: Active

Nc1ccc(-c2ccc3[nH]ccc3c2)cn1
fold change (FC) [1]: 2 to 3 | inhibition [2]: Active

O=Cc1ccc(-c2ccc3[nH]ccc3c2)nc1
fold change (FC) [1]: < 1 | inhibition [2]: inactive

c1ccc(-c2ccc3[nH]ccc3c2)nc1
fold change (FC) [1]: < 1 | inhibition [2]: inactive

O=C(O)c1ccnc(-c2ccc3[nH]ccc3c2)c1
fold change (FC) [1]: 2 to 3 | inhibition [2]: Active

Nc1cccc(-c2ccc3[nH]ccc3c2)n1
fold change (FC) [1]: 1 to 2 | inhibition [2]: Active

N#Cc1ccccc1-c1ccc2[nH]ccc2c1
fold change (FC) [1]: < 1 | inhibition [2]: inactive

NC(=O)c1ccnc(-c2ccc3[nH]ccc3c2)c1
fold change (FC) [1]: 2 to 3 | inhibition [2]: inactive
